pIC50: −log10 of the molar value.
How the values were obtained:
MKN-45 = experiment: Antiproliferative activity against human MKN45 cells after 72 hrs by Alamarblue assay; conditions: MKN-45, 72 h
NCI-H460 = experiment: Antiproliferative activity against human NCI-H460 cells after 72 hrs by Alamarblue assay; assay type: functional, cell-based; conditions: NCI-H460, 72 h
Summary of the method: (§1)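 Cells were seeded in medium with 10% FBS at 37 °C and 5% CO2. After 24 h the medium was switched to serum-free medium containing 0.04% BSA, and cells were exposed to compound for 72 h. AlamarBlue was then added for 1–4 h at 37 °C in the dark, and fluorescence was read at ex 570 / em 585 nm. IC50 was obtained by nonlinear regression fitting.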

A549 [1] = experiment: Antiproliferative activity against human A549 cells after 72 hrs by Alamarblue assay relative to control; conditions: A549, 72 h
EBC-1 = experiment: Antiproliferative activity against human EBC1 cells after 72 hrs by Alamarblue assay; conditions: EBC-1, 72 h
MCF7 [2] = experiment: Antiproliferative activity against human MCF7 cells after 72 hrs by Alamarblue assay relative to control; conditions: MCF7, 72 h
SGC-7901 [3] = experiment: Antiproliferative activity against human SGC7901 cells after 72 hrs by Alamarblue assay relative to control; conditions: SGC-7901, 72 h
PC-3 [4] = experiment: Antiproliferative activity against human PC3 cells after 72 hrs by Alamarblue assay; assay type: functional, cell-based; conditions: PC-3, 72 h; summary of the method: as §1
COLO 205 = experiment: Antiproliferative activity against human COLO205 cells after 72 hrs by Alamarblue assay; assay type: functional, cell-based; conditions: COLO 205, 72 h; summary of the method: as §1
HCT-116 [5] = experiment: Antiproliferative activity against human HCT116 cells after 72 hrs by Alamarblue assay relative to control; conditions: HCT-116, 72 h
[6] = biological target: Hepatocyte growth factor receptor (Homo sapiens, UniProt P08581); experiment: Inhibition of human GST-tagged c-MET using KKKSPGEYVNIEFG as substrate preincubated for 20 mins followed by [gamma-33P]ATP addition and measured after 2 hrs by filter-binding assay
PC-3 [7] = experiment: Antiproliferative activity against human PC3 cells at 10 uM after 72 hrs by Alamarblue assay relative to control; assay type: functional; conditions: PC-3, 72 h, read-out: GI
Summary of the method: (§2)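 Single-concentration screen in cells kept at 37 °C and 5% CO2. Cells were plated in 10% FBS medium, then moved after 24 h to serum-free medium with 0.04% BSA. Compound exposure lasted 72 h. AlamarBlue was added for 1–4 h at 37 °C protected from light, and fluorescence was measured at ex 570 / em 585 nm.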

[8] = biological target: Vascular endothelial growth factor receptor 2 (Homo sapiens, UniProt P35968); experiment: Inhibition of KDR (unknown origin)
[9] = biological target: Serine/threonine-protein kinase B-raf (Homo sapiens) (UniProt P15056); experiment: Inhibition of B-raf (unknown origin) at 50 uM
A549 [10] = experiment: Antiproliferative activity against human A549 cells at 10 uM after 72 hrs by Alamarblue assay relative to control; assay type: functional; conditions: A549, 72 h, read-out: GI; summary of the method: as §2
HCT-116 [11] = experiment: Antiproliferative activity against human HCT116 cells at 10 uM after 72 hrs by Alamarblue assay relative to control; assay type: functional; conditions: HCT-116, 72 h, read-out: GI; summary of the method: as §2
SGC-7901 [12] = experiment: Antiproliferative activity against human SGC7901 cells at 10 uM after 72 hrs by Alamarblue assay relative to control; assay type: functional; conditions: SGC-7901, 72 h, read-out: GI; summary of the method: as §2
MCF7 [13] = experiment: Antiproliferative activity against human MCF7 cells at 10 uM after 72 hrs by Alamarblue assay relative to control; assay type: functional; conditions: MCF7, 72 h, read-out: GI; summary of the method: as §2

Sequence of Hepatocyte growth factor receptor (P08581 whole entry): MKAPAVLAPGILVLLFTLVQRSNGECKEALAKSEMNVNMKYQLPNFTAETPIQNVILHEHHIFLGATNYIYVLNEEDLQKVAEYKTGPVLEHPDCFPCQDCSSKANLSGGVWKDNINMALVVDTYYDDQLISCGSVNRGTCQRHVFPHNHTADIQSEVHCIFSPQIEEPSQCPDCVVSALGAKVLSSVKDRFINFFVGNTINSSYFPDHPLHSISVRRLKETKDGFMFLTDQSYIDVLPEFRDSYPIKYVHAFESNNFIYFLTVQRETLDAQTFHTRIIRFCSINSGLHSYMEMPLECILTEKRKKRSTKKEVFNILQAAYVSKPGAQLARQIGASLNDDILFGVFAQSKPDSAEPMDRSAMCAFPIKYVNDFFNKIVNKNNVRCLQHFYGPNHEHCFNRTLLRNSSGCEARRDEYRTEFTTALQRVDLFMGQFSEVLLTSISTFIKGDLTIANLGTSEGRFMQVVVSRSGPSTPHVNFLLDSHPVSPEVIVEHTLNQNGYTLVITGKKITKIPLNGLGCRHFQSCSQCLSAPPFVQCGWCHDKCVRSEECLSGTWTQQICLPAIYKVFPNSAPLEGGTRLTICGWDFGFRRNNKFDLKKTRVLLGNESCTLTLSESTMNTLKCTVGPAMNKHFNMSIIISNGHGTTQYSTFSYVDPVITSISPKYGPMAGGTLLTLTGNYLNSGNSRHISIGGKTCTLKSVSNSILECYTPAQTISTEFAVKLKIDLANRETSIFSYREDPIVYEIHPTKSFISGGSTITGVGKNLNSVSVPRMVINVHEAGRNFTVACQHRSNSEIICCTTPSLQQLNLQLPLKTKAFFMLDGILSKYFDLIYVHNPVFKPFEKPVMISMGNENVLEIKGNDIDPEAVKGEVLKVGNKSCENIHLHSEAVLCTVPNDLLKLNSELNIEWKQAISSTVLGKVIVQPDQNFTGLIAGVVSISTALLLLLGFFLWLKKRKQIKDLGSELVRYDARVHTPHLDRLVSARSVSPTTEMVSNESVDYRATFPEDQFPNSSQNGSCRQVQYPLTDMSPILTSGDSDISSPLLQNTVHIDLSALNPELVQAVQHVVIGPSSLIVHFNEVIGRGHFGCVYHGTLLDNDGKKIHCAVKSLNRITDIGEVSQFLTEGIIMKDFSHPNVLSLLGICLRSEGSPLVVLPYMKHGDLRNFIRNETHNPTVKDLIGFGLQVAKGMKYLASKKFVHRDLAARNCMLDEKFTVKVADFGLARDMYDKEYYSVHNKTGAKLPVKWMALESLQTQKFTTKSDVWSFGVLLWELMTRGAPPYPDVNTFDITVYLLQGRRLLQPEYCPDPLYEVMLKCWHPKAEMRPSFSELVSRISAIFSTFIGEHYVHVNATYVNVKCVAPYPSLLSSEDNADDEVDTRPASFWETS
Sequence of Vascular endothelial growth factor receptor 2 (P35968 whole entry): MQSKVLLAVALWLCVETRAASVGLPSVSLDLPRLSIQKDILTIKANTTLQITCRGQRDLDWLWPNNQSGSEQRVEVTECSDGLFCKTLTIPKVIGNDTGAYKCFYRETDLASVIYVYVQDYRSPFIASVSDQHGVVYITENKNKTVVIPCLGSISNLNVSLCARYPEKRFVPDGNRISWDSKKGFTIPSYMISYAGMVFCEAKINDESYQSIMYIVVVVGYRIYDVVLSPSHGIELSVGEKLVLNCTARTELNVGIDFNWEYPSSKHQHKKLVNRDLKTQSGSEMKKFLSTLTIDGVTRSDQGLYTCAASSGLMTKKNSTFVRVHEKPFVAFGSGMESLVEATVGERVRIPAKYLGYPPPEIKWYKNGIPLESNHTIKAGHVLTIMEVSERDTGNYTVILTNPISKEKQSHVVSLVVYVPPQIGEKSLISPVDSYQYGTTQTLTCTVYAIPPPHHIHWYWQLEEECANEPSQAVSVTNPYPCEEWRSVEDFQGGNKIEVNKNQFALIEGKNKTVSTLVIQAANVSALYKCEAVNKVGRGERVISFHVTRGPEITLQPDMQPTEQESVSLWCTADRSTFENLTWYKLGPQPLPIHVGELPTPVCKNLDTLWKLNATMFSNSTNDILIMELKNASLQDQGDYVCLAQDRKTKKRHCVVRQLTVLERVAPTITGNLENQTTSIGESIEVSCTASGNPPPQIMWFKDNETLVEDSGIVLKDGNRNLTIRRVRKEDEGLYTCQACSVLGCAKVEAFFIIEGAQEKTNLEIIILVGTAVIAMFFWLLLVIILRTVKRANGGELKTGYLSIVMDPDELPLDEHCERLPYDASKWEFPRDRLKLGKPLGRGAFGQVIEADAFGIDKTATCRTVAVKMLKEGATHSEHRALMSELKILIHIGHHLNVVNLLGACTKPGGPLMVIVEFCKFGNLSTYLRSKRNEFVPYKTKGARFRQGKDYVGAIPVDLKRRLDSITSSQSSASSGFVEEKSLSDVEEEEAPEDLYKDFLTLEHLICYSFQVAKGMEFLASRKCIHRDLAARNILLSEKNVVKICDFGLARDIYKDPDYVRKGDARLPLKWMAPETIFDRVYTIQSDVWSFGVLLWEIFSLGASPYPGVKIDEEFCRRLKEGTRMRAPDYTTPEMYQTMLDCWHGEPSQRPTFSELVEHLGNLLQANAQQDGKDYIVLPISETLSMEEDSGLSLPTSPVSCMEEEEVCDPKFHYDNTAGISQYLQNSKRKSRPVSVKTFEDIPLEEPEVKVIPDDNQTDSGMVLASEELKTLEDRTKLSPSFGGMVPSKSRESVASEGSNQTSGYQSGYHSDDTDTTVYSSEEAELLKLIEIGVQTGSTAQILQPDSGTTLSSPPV
Sequence of Serine/threonine-protein kinase B-raf (Homo sapiens) (P15056 whole entry): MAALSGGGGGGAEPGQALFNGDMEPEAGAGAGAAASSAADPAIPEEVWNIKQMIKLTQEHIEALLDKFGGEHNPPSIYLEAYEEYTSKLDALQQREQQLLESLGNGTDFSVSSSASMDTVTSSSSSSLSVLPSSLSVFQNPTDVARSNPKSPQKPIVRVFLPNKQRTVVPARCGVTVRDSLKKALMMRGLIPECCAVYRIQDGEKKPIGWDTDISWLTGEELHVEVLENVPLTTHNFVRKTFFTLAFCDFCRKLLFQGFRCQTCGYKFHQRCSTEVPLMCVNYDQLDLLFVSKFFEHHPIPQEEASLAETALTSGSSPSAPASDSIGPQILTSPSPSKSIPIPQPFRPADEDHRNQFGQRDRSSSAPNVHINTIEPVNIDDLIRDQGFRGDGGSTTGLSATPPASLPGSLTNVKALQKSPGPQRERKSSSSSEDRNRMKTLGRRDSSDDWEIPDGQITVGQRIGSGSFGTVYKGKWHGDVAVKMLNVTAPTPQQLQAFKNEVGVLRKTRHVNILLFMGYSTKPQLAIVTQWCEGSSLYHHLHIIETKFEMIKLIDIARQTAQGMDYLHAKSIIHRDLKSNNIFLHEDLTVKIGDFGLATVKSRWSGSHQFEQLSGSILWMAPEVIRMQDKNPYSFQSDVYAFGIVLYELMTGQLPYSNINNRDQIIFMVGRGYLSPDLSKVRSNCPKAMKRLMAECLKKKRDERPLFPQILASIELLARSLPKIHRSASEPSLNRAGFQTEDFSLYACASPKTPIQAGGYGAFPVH

Row | SMILES | pIC50 (MKN-45) | pIC50 (NCI-H460) | pIC50 (EBC-1) | pIC50 (PC-3 [4]) | pIC50 (COLO 205) | inhibition of growth at 10 µM (PC-3 [7]) [%] | inhibition of growth at 10 µM (A549 [10]) [%] | inhibition of growth at 10 µM (HCT-116 [11]) [%] | inhibition of growth at 10 µM (SGC-7901 [12]) [%] | inhibition of growth at 10 µM (MCF7 [13]) [%] | further results
1 | C[C@@H](Oc1cc(-c2cnn(C3CCNCC3)c2)cnc1N)c1c(Cl)ccc(F)c1Cl [CRIZOTINIB] | 7.66 | 5.65 | 7.89 | 5.01 | 5.61 | – | – | – | – | – | pIC50 (A549 [1]): 6.87; pIC50 (MCF7 [2]): 7.35; pIC50 (SGC-7901 [3]): 6.49; pIC50 (HCT-116 [5]): 6.60
2 | COc1ccc(Cc2nnc3sc(-c4cc5ccccc5[nH]4)nn23)cc1 | – | – | – | – | – | 55.1 | 6.08 | 0.64 | 12.3 | 14.9 | pIC50 [6]: 6.72; pIC50 [8]: 5.48; inhibition [9]: 17.8%
3 | COc1ccc(Cc2nnc3sc(-c4ccccc4OC)nn23)cc1 | – | – | – | – | – | 57.7 | 10.4 | 8.2 | 15.5 | 35.7 | –
4 | Fc1ccccc1-c1cn2c(COc3ccc4c(c3)OCO4)nnc2s1 | – | – | – | – | – | 19.4 | 20.1 | 4.73 | 12.4 | 45.4 | –
5 | COc1ccc2c(OCc3nnc4sc(-c5cc6ccccc6[nH]5)nn34)ccnc2c1 | 5.93 | 5.69 | 6.30 | 5.53 | 5.65 | – | – | – | – | – | –
6 | COc1ccc2c(OCc3nnc4sc(-c5ccc6[nH]cnc6c5)nn34)ccnc2c1 | 5.99 | – | 5.50 | – | – | – | – | – | – | – | –
